Compound activity deposited in PubChem by several laboratories.
Sampled rows, rich in hits. Any-hit rate of the full collection: about 3.9%.
NF-kB neuron act – activators of NF-kB expression in neurons, primary screen, cell-based, HTS. 190,000 tested, 1.6% active. human neuronal cells, NF-kB reporter expression; hits give high values. fold change at 12.5 µM; in the data active = fold change above about 3.3
STAT1 act – STAT1 signaling activators, primary screen, cell-based, HTS, luciferase reporter | activation (% of control), % at 5.5 µM | 200,000 tested, 2.6% active | NIH 3T3 STAT1-luciferase reporter, IFN-gamma, luminescence; 100% = IFN-gamma alone, no compound | AID 932, 2007;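 active = activation above the screen-wide mean activation plus 3 SD, cut at about 130% in these data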
APP 5'UTR act – activators of APP 5'UTR luciferase reporter, primary screen, SH-SY5Y cells | SH-SY5Y APP 5'UTR luciferase reporter, luminescence; zero percent = DMSO vehicle wells | activation, % at 2 µM | 190,000 tested, 1% active;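 active = activation above a set limit, based on mean plus 3 SD of controls, cut at about 140% in these data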
FLuc inh counter – firefly luciferase enzyme inhibitors, primary screen, artefact control for luciferase-based inhibitor screens, biochemical, luminescence, ATPLite | 10 min | Luciferin 4-monooxygenase (Photinus pyralis), P08659 | 200,000 tested, 1.5% active | inhibition, % at 10 µM;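 active = inhibition above about 50% when tested at 10 µM, limit read from the data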
Rad51 HR inh – human RAD51 strand exchange inhibitors, primary screen, biochemical, fluorescence | DNA repair protein RAD51 homolog 1 (Homo sapiens), Q06609 | hRad51 DNA strand exchange, fluorescence dequenching | inhibition, % at 10 µM | 200,000 tested, 0.085% active | AID 1385, 2008;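 active = inhibition above 40% at the single screening dose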
Target sequence (Q06609 whole entry, looked up): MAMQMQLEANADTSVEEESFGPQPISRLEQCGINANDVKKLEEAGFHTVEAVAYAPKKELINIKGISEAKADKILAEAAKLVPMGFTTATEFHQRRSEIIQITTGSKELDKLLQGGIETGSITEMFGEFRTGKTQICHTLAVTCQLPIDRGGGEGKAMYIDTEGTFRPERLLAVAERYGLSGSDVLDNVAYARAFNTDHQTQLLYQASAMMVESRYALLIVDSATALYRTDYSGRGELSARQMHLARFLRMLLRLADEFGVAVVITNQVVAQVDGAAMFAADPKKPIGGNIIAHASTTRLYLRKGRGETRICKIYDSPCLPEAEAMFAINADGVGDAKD
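Material: hRad51 filaments on single-stranded DNA; Reagent: Donor/quencher-labelled 47-bp dsDNA substrate; Compound: 10 µM final, single point; Schedule: 37 °C 15-min filament assembly, 30-min compound preincubation, 15-min exchange; Technique: FRET fluorescence, excitation 485 nm, emission 520 nm; Benchmarks: control wells and blank wells on each plate.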
FLuc stim CS – FLuc activators, initial screening, artefact control for FLuc-dependent activation tests, biochemical, ATPlite luminescence. ATPlite luciferase biochemical, 10 min; 0 = ATP-free wells, 1 = DMSO control. AID 1027, 2008. activation factor at 10 µM. 200,000 tested, under 10 active. Luciferin 4-monooxygenase (Photinus pyralis), P08659;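 active = luciferase activation factor, scaled between plate controls, of at least 2 with compound at 10 µM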
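System: cell-free luciferase reagent; medium: PBS as buffer for the ATP substrate; doses: test compounds dosed from 2 mM stocks in 100% DMSO; incubation: 10 min, room temperature; measured by: luminescence from luciferase reaction; read-out: luciferase activation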
STAT1 act conf – STAT1 signaling activators, confirmation, cell-based, HTS, luciferase reporter. shares compounds with STAT1 act. NIH 3T3 STAT1-luciferase reporter, IFN-gamma potentiation, luminescence; 100% = IFN-gamma EC80 alone, no compound. activation (% of control), % at 5.7 µM. 1,200 tested, 97% active. AID 1262, 2008;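 active = activation above a set limit carried over from the earlier primary STAT1 screen, cut at about 140% in these data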
NFkB act STAT1ct – NF-kB reporter activators, TNF-alpha stimulated, counter-screen for STAT1 activator project, cell-based, HEK293T, luciferase luminescence | shares compounds with STAT1 act | 100% = TNF-alpha with vehicle only | activation (% of control), % at 5.7 µM | 1,200 tested, 43% active | AID 1306, 2008;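 active = activation above the mean of solvent-only control wells plus 3 SD, set per campaign, cut at about 130% in these data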;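 also: TNF-alpha given at a submaximal dose yielding about 80% of full reporter signal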
STAT3 act STAT1c – STAT3 reporter activation by STAT1 hits, confirmation, counter-screen for STAT1 activator project, U3A cells, luciferase, luminescence | activation (% of control), % at 5.7 µM | AID 1316, 2008 | IL-6; cells lack STAT1; 100 = IL-6 alone, no compound effect | shares compounds with STAT1 act | 1,200 tested, 46% active;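 active = activation above the solvent-only control well mean plus 3 SD, set per plate batch, cut at about 110% in these data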;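 also: higher means more STAT3 reporter activation so hits are non-selective activators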
Of the large screens only hits and unclear results are named; the others gave an inactive call (follow-up assays come after a bar, where shown).

COc1cccc(-n2c([S-])c(C(=O)Nc3ccc(C(F)(F)F)cc3)[n+]3ccccc23)c1	none
Fc1ccc(-c2nc3ccncc3[nH]2)cc1	none
CN(C)S(=O)(=O)c1cccc(NC(=O)c2cc3ccccc3o2)c1	none
COC(=O)c1sc(Nc2ccccc2)nc1C	none
CC1CC(C)(C)NC(=S)N1CC(=O)NCc1ccc2c(c1)OCO2 (stereo not drawn)	none
CN(C)C=Nc1ccc2nn(-c3ccccc3)nc2c1	NF-kB neuron act 5.64, STAT1 act 164.8 | STAT1 act conf 185.6 | NFkB act STAT1ct 133.8 | STAT3 act STAT1c inactive
NC(=O)CC[C@H](NC(=O)c1ccc(F)cc1)C(=O)OCC(=O)NCc1ccc(F)cc1	none
CCOC(=O)CSc1nc(-c2ccncc2)ccc1C#N	NF-kB neuron act 8.91, STAT1 act 158.6, APP 5'UTR act 184.9 | STAT1 act conf 190.4 | NFkB act STAT1ct inactive | STAT3 act STAT1c inactive
O=C(O)c1ccc(COc2ccccc2Cl)cc1	none
Cc1cc(C)nc(SCc2csc(-c3ccccc3)n2)n1	NF-kB neuron act 4.45, STAT1 act 168.6, APP 5'UTR act 146.5 (no result: Rad51 HR inh) | STAT1 act conf 187.3 | NFkB act STAT1ct inactive | STAT3 act STAT1c inactive
NC(=O)Cc1ccc(Nc2nnc(-c3ccc(O)cc3)c3ccccc23)cc1	none
COC(=O)c1ccc(NC(=S)Nc2ccccn2)cc1	STAT1 act 164.7 (no result: APP 5'UTR act) | STAT1 act conf 189.6 | NFkB act STAT1ct 134.6 | STAT3 act STAT1c inactive
Cc1cccc2c1-c1sc(C(=O)Nc3nccs3)cc1CO2	STAT1 act 160.2 | STAT1 act conf 189.6 | NFkB act STAT1ct inactive | STAT3 act STAT1c inactive
O=C(/C=C/c1ccc([N+](=O)[O-])cc1)c1cccs1	none (no result: NF-kB neuron act, STAT1 act, APP 5'UTR act, FLuc inh counter, FLuc stim CS)
CCc1nnc(NC(=O)c2cccc(NC(=O)C(C)C)c2)s1	none
CS(=O)(=O)N1N=C(c2ccc(Br)cc2)CC1c1ccc2c(c1)OCO2 (stereo not drawn)	NF-kB neuron act 5.45, STAT1 act 154.6 | STAT1 act conf 202.9 | NFkB act STAT1ct 135.5 | STAT3 act STAT1c 124.7
c1ccc2nc3c(nc2c1)[nH]c1ccccc13	NF-kB neuron act 5.9, STAT1 act 160.1, APP 5'UTR act 257.3 | STAT1 act conf 202.2 | NFkB act STAT1ct inactive | STAT3 act STAT1c 126.1
COc1ccc2nc(NCc3ccccc3)[nH]c2c1	none
CCN(c1ccccc1)S(=O)(=O)c1ccc(Cl)c(NC(=O)CN2C(=O)NC3(CCCC3)C2=O)c1	none (no result: NF-kB neuron act, STAT1 act, APP 5'UTR act, FLuc inh counter, FLuc stim CS)
CN(C)c1ccc(N=C/C=C2/N(C)c3ccccc3C2(C)C)cc1	STAT1 act 172.7, APP 5'UTR act 163.7 | STAT1 act conf inactive | NFkB act STAT1ct inactive | STAT3 act STAT1c inactive
Cc1ccc(-c2nnc(CCC(=O)N(C)Cc3nccs3)o2)s1	none
NC(=S)c1cc2cc(Cl)ccc2oc1=O	none (no result: NF-kB neuron act, STAT1 act, APP 5'UTR act, FLuc inh counter, FLuc stim CS)
Cc1ccc(C2=NN(S(C)(=O)=O)C(c3ccc4c(c3)OCO4)C2)cc1 (stereo not drawn)	NF-kB neuron act 10.4, STAT1 act 210.9, APP 5'UTR act 139.4 | STAT1 act conf 256.5 | NFkB act STAT1ct 141.3 | STAT3 act STAT1c 140.0
CC(=O)c1cccc(NC(=S)NC(=O)c2ccc(Cl)cc2)c1	STAT1 act 162.2 | STAT1 act conf 172.6 | NFkB act STAT1ct inactive | STAT3 act STAT1c inactive
Cc1ccnc(NC(=O)Nc2ccc(Br)cc2Cl)c1	STAT1 act 167.5, APP 5'UTR act 164.9 | STAT1 act conf 256.8 | NFkB act STAT1ct inactive | STAT3 act STAT1c inactive
Cc1cnc(NC(=O)c2ccncc2)s1	none
Cc1ccnc(NC(=O)Nc2ccc3c(c2)N(C)C(=O)CS3)c1	STAT1 act 181.2 (no result: Rad51 HR inh) | STAT1 act conf 191.7 | NFkB act STAT1ct 134.7 | STAT3 act STAT1c inactive
C#CCNC(=O)C1=C[C@@H](c2ccc(C#C)cc2)C[C@@H](OCc2ccc(CO)cc2)O1	none (no result: NF-kB neuron act, STAT1 act, APP 5'UTR act, FLuc inh counter, FLuc stim CS)
Cc1ccc(-c2cc3ncc(C#N)c(N)n3n2)cc1	STAT1 act 130
Cc1cccc(C2(c3cccc(C)c3)CC2C(=O)Nc2ccc([N+](=O)[O-])cc2O)c1 (stereo not drawn)	none (no result: Rad51 HR inh)
Cc1ccc(NC(=S)NC(=O)c2ccc(Br)o2)c(C)c1	STAT1 act 152.1 | STAT1 act conf 164.5 | NFkB act STAT1ct inactive | STAT3 act STAT1c inactive
Cc1occc1C(=O)Nc1cccc2ccccc12	NF-kB neuron act 7.69, STAT1 act 172.2, APP 5'UTR act 135.2 | STAT1 act conf 219.0 | NFkB act STAT1ct 136.9 | STAT3 act STAT1c inactive
COC(=O)c1sc(NC(=O)c2ccco2)nc1C	none
CC(=O)c1cccc(NC(=S)NC(=O)c2cccc(C)c2)c1	NF-kB neuron act 3.68, STAT1 act 157.0 | STAT1 act conf 177.5 | NFkB act STAT1ct inactive | STAT3 act STAT1c inactive
C(=C\c1nc(-c2ccccc2)no1)/c1ccccc1	NF-kB neuron act 8.61, STAT1 act 154.0, APP 5'UTR act 135.0 | STAT1 act conf 207.3 | NFkB act STAT1ct inactive | STAT3 act STAT1c inactive
O=C(NC1CC1)C1=C[C@H](C2CCCCC2)C[C@H](OCc2ccc(CO)cc2)O1	STAT1 act 158.1 | STAT1 act conf inactive | NFkB act STAT1ct inactive | STAT3 act STAT1c inactive
Cc1ccnc(NC(=O)Nc2ccc(F)cc2)c1	NF-kB neuron act 4.81, STAT1 act 157.8 | STAT1 act conf 224.4 | NFkB act STAT1ct inactive | STAT3 act STAT1c inactive
CN(C)c1ccc(/C=N/NC(=O)c2ccccn2)cc1	none (no result: NF-kB neuron act, STAT1 act, APP 5'UTR act, FLuc inh counter, FLuc stim CS)
CCn1c(/C=N/c2nc3ccccc3n2C)nc2ccccc21	none
CCC(=O)c1cn([C@@H](CCC(OC)OC)CC(=O)OC(C)(C)C)cc1CC	none (no result: NF-kB neuron act, STAT1 act, APP 5'UTR act, FLuc inh counter, FLuc stim CS)
CC(=O)c1cccc(N/C=C\C(=O)c2ccc(C)cc2)c1	NF-kB neuron act 6.71, STAT1 act 180.0, APP 5'UTR act 154.8, FLuc inh counter 91.2 | STAT1 act conf 211.0 | NFkB act STAT1ct inactive | STAT3 act STAT1c inactive
